Laboratory results taken from ChEMBL document CHEMBL1817612, “Inhibitory potential of chemical substitutions at bioinspired sites of β-D-galactopyranose on neoglycoprotein/cell surface binding of two classes of medically relevant lectins” (Bioorg Med Chem, 2011).
The source made the active and inactive calls. The rule behind the calls is not given here.

What was measured:
[1] = target: Galectin-3 (Homo sapiens) (UniProt P17931); assay: Inhibition of galectin-3 binding to biotinylated lectin at cell surface of human Jurkat T-cells at 2 mM by fluorometric analysis; format: cell-based
Galectin-3 (Homo sapiens), sequence (P17931 whole entry): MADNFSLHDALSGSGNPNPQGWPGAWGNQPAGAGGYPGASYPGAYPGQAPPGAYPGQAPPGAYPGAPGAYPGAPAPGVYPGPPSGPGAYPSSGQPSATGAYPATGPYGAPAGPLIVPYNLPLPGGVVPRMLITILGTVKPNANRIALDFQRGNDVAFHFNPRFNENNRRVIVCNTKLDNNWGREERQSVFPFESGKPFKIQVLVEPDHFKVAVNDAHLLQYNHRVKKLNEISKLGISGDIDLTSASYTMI
Summary of the method: (§1)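 Recombinant biotinylated galectin-3, at a concentration set by titration, was bound to 5 × 10⁴ Jurkat or SW480 cells per assay, with or without compound. Lactose was run in parallel as reference. A fluorescent second-step reagent gave percent positive cells and mean fluorescence intensity by flow cytometry. Negative controls omitted labeled lectin, and non-cognate sugars served as osmolarity controls.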

[2] = target: Galectin-9 (Homo sapiens) (UniProt O00182); assay: Ratio IC50 for lactose to compound for galectin-9 binding to biotinylated neoglycoprotein with p-isothiocyanatophynyl lactoside assessed as lectin-neoglycoprotein complex formation after 1 hr by spectrophotometrically relative to lactose
Galectin-9 (Homo sapiens), sequence (O00182 whole entry): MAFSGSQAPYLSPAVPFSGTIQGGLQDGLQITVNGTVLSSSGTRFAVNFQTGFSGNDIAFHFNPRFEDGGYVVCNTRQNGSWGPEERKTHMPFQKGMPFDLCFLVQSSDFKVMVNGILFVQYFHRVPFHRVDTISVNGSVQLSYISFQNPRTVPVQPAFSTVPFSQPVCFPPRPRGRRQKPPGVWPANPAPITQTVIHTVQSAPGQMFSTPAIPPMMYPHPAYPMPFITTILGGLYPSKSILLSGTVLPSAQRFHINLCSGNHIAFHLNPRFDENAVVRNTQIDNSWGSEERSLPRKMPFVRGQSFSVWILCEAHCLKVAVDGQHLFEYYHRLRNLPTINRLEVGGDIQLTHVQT
Summary of the method: (§2)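 Lactosylated BSA (p-isothiocyanatophenyl lactoside, about 26 sugars per carrier) was adsorbed to wells from PBS overnight at 4 °C. Biotinylated lectin, at a concentration from titration, was incubated 1 h at 37 °C with up to nine compound concentrations. Bound lectin was read spectrophotometrically. Glycocluster concentration was normalized to sugar content, and lactose served as internal reference. Triplicates were run in up to five series.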

[3] = system: Jurkat; assay: Inhibition of Viscum album agglutinin binding to biotinylated lectin at cell surface of human Jurkat T-cells at 1 mM by fluorometric analysis; format: cell-based
Summary of the method: (§3)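 Biotinylated mistletoe lectin (VAA, purified from dried leaves on lactosylated Sepharose) was bound to 5 × 10⁴ Jurkat cells per assay at 2.5 µg/ml, with or without compound. Staining was detected with a fluorescent second-step reagent by flow cytometry, as percent positive cells and mean fluorescence intensity. Controls were lactose/galactose, non-cognate sugars for osmolarity, and omission of labeled lectin.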

[4] = system: Viscum album; assay: Ratio IC50 for lactose to compound for Viscum album agglutinin binding to biotinylated neoglycoprotein with p-isothiocyanatophynyl lactoside assessed as lectin-neoglycoprotein complex formation after 1 hr by spectrophotometric analysis; summary of the method: as §2
[5] = target: Galectin-3 (Homo sapiens) (UniProt P17931); assay: Ratio IC50 for lactose to compound for galectin-3 binding to biotinylated neoglycoprotein with p-isothiocyanatophynyl lactoside assessed as lectin-neoglycoprotein complex formation after 1 hr by spectrophotometric analysis; summary of the method: as §2
[6] = target: T1, Galectin-8 (Homo sapiens) (UniProt O00214); assay: Ratio IC50 for lactose to compound for galectin-8 binding to biotinylated neoglycoprotein with p-isothiocyanatophynyl lactoside assessed as lectin-neoglycoprotein complex formation after 1 hr by spectrophotometric analysis; summary of the method: as §2
T1 sequence (whole entry): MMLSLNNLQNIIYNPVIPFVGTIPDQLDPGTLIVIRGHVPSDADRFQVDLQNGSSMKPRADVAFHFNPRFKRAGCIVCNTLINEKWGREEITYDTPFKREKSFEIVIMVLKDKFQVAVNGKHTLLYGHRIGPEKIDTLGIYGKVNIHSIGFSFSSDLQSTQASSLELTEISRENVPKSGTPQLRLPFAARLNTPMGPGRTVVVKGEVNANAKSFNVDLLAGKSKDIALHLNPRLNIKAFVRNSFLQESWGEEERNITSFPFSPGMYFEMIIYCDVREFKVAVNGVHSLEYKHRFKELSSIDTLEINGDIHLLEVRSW

[7] = target: Galectin-1 (Homo sapiens) (UniProt P09382); assay: Ratio IC50 for lactose to compound for galectin-1 binding to biotinylated neoglycoprotein with p-isothiocyanatophynyl lactoside assessed as lectin-neoglycoprotein complex formation after 1 hr by spectrophotometric analysis; summary of the method: as §2
Galectin-1 (Homo sapiens), sequence (P09382 whole entry): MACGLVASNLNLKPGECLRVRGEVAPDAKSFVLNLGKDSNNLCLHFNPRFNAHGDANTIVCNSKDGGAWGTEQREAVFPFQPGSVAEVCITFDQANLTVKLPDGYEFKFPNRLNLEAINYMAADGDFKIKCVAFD

[8] = target: Galectin-3 (Homo sapiens) (UniProt P17931); assay: Inhibition of galectin-3 binding to biotinylated lectin at cell surface of human Jurkat T-cells at 1 mM by fluorometric analysis relative to lactose; format: cell-based; summary of the method: as §1
[9] = target: Galectin-9 (Homo sapiens) (UniProt O00182); assay: Inhibition of galectin-9 binding to biotinylated lectin at cell surface of human SW480 cells at 2 mM by fluorometric analysis; format: cell-based
Summary of the method: (§4)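 Biotinylated recombinant galectin-8 (1 µg/ml) or galectin-9 (40 µg/ml) was bound to 5 × 10⁴ SW480 cells per assay, with or without compound at 2 mM. Lactose was run in parallel. Staining via a fluorescent second-step reagent was quantified as percent positive cells and mean fluorescence intensity. Controls were omission of lectin and non-cognate sugars.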

[10] = system: Jurkat; assay: Inhibition of Viscum album agglutinin binding to biotinylated lectin at cell surface of human Jurkat T-cells at 2.5 ug/ml by fluorometric analysis; format: cell-based; summary of the method: as §3
[11] = target: T1, Galectin-8 (Homo sapiens); assay: (§5) Inhibition of galectin-8 binding to biotinylated lectin at cell surface of human SW480 cells at 2 mM by fluorometric analysis; format: cell-based; summary of the method: as §4
[12] = Cytotoxicity against human SW480 cells assessed as growth inhibition at 5 mM after 48 hrs by MTT assay; format: cell-based; conditions: read-out: GI
Summary of the method: (§6)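 SW480 human colon adenocarcinoma cell aliquots were cultured 48 h with no addition (control) or with test compound added to the medium at 1, 2, 5 or 10 mM. Galactose and lactose were run as controls. Growth was read spectrophotometrically with MTT (0.5 mg/ml) and expressed relative to the untreated control. Triplicates were run in three independent series.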

[13] = system: SW480; assay: (§7) Cytotoxicity against human SW480 cells assessed as cell viability at 2 mM after 48 hrs by MTT assay; format: cell-based; conditions: sw480, 48 h, 2000 µM; summary of the method: as §6
[14] = Cytotoxicity against human SW480 cells assessed as growth inhibition at 1 mM after 48 hrs by MTT assay; format: cell-based; conditions: read-out: GI; summary of the method: as §6
[15] = as §7; format: cell-based; conditions: SW480 cells, read-out: GI; summary of the method: as §6
[16] = target: Galectin-3 (Homo sapiens) (UniProt P17931); assay: Inhibition of galectin-3 binding to biotinylated lectin at cell surface of human SW480 cells at 15 uM by fluorometric analysis; format: cell-based; summary of the method: as §1
[17] = target: Galectin-3 (Homo sapiens) (UniProt P17931); assay: Inhibition of galectin-3 binding to biotinylated lectin at cell surface of human Jurkat T-cells at 15 uM by fluorometric analysis; format: cell-based; summary of the method: as §1
[18] = target: Galectin-8 (Homo sapiens) (UniProt O00214); assay: as §5; format: cell-based; summary of the method: as §4; remark: listed apart in the source
[19] = target: Galectin-3 (Homo sapiens) (UniProt P17931); assay: Inhibition of galectin-3 binding to biotinylated lectin at cell surface of human SW480 cells at 100 uM by fluorometric analysis; format: cell-based; summary of the method: as §1
[20] = target: Galectin-3 (Homo sapiens) (UniProt P17931); assay: Inhibition of galectin-3 binding to biotinylated lectin at cell surface of human Jurkat T-cells at 100 uM by fluorometric analysis; format: cell-based; summary of the method: as §1

C=C(C[C@@H]1O[C@H](CO)[C@H](O)[C@H](O)[C@H]1O)c1cccc([N+](=O)[O-])c1
inhibition [1]: inactive

O=S(=O)(O)OCc1cn([C@H]2[C@@H](O)[C@@H](CO)O[C@@H](Sc3nc4ccccc4s3)[C@@H]2O)nn1
Ratio IC50 [2]: 1.4

Cc1nc(NC(=O)Cc2ccccc2)sc1[C@@H]1O[C@H](CO)[C@H](O)[C@H](O)[C@H]1O
inhibition [3]: Active
Ratio IC50 [4]: 1.3
Ratio IC50 [5]: 1.1

O=C(CCSCCC(F)(F)C(F)(F)C(F)(F)C(F)(F)C(F)(F)C(F)(F)C(F)(F)C(F)(F)F)NC(CO[C@@H]1O[C@H](CO)[C@H](O)[C@H](O)[C@H]1O)(CO[C@@H]1O[C@H](CO)[C@H](O)[C@H](O)[C@H]1O)CO[C@@H]1O[C@H](CO)[C@H](O)[C@H](O)[C@H]1O
Ratio IC50 [6]: 4.6
Ratio IC50 [7]: 1.8
fold change (FC) [8]: 7
inhibition [9]: Active
inhibition [10]: Active
inhibition [11]: Active
Ratio IC50 [4]: 2.2
Ratio IC50 [2]: 5.1
Ratio IC50 [5]: 6.2

C/C=C/[C@@H]1O[C@H](CO)[C@H](O)[C@H](O)[C@H]1O
inhibition at 48 h, 5000 µM [12]: 50%
Activity [13]: Non-toxic

COc1ccc(C(=O)Nc2nc(C)c([C@@H]3O[C@H](CO)[C@H](O)[C@H](O)[C@H]3O)s2)cc1
inhibition at 48 h, 5000 µM [12]: 50%
Activity [13]: Non-toxic

O=C(O)c1cn([C@H]2[C@@H](O)[C@@H](CO)O[C@@H](Sc3nc4ccccc4s3)[C@@H]2O)nn1
inhibition at 48 h, 1000 µM [14]: 70%
Ratio IC50 [5]: 1.4
inhibition at 48 h, 2000 µM [15]: 40%

O=C(NCc1cn([C@@H]2O[C@H](CO)[C@H](O[C@@H]3O[C@H](CO)[C@H](O)[C@H](O)[C@H]3O)[C@H](O)[C@H]2O)nn1)c1cc(C(=O)NCc2cn([C@@H]3O[C@H](CO)[C@H](O[C@@H]4O[C@H](CO)[C@H](O)[C@H](O)[C@H]4O)[C@H](O)[C@H]3O)nn2)cc(C(=O)NCc2cn([C@@H]3O[C@H](CO)[C@H](O[C@@H]4O[C@H](CO)[C@H](O)[C@H](O)[C@H]4O)[C@H](O)[C@H]3O)nn2)c1
Ratio IC50 [6]: 6.9
fold change (FC) [8]: 7
inhibition [9]: Active
inhibition [10]: Active
inhibition [11]: Active
Ratio IC50 [4]: 6.2
inhibition at 48 h, 1000 µM [14]: 75%
Ratio IC50 [2]: 7.7
inhibition [16]: Active
Ratio IC50 [5]: 8.4
inhibition [17]: Active
inhibition at 48 h, 2000 µM [15]: 58%

Cc1nc(NS(=O)(=O)c2ccc3ccccc3c2)sc1[C@@H]1O[C@H](CO)[C@H](O)[C@H](O)[C@H]1O
inhibition at 48 h, 5000 µM [12]: 50%
Activity [13]: Non-toxic

OC[C@@H]1O[C@H](C/C=C/c2cccc(/C=C/C[C@@H]3O[C@H](CO)[C@H](O)[C@H](O)[C@H]3O)c2)[C@@H](O)[C@H](O)[C@@H]1O
Ratio IC50 [4]: 1.9

Cc1nc(NC(=O)c2ccccc2)sc1[C@@H]1O[C@H](CO)[C@H](O)[C@H](O)[C@H]1O
inhibition [3]: Active
Ratio IC50 [4]: 1.2
Ratio IC50 [5]: 1.3

C#CCO[C@H]1[C@@H](O)[C@@H](CO)O[C@@H](Sc2ccccc2C(=O)OC)[C@@H]1O
inhibition at 48 h, 1000 µM [14]: 10%
Ratio IC50 [5]: 1.8

CC(C)(C)C(=O)c1cc(CO[C@@H]2O[C@H](CO)[C@H](O[C@@H]3O[C@H](CO)[C@H](O)[C@H](O)[C@H]3O)[C@H](O)[C@H]2O)on1
Ratio IC50 [6]: 2.2
inhibition [9]: Active
inhibition [11]: Active
Ratio IC50 [2]: 1.7
Ratio IC50 [5]: 1.6

LACTOSE, ANHYDROUS
inhibition [9]: Active
inhibition [1]: inactive
inhibition [18]: Active
inhibition [19]: Active
inhibition [20]: Active
